Legend:
Hs68 = assay: Cytotoxicity against human HS68 cells at 25 to 200 uM after 48 hrs by SRB assay; assay type: cell-based; details: hs68, 48 h
Method in brief: (§1)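 Cells exposed to each compound for 48 h; growth measured by sulforhodamine B staining. Compounds dissolved in DMSO, then diluted into growth medium. Cisplatin served as positive control. IC50 values derived from the SRB read-out.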

A549 = assay: Cytotoxicity against human A549 cells after 48 hrs by SRB assay; assay type: functional, cell-based; details: A549, 48 h; method in brief: as §1
MDA-MB-231 = assay: Cytotoxicity against human MDA-MB-231 cells after 48 hrs by SRB assay; assay type: functional, cell-based; details: MDA-MB-231, 48 h; method in brief: as §1

| SMILES | Activity (Hs68) | IC50 (A549) [µM] | IC50 (MDA-MB-231) [µM] |
| --- | --- | --- | --- |
| C=C(CC[C@@H](C(=O)O)[C@H]1C[C@H](OC(C)=O)[C@@]2(C)C3=CC[C@H]4C(C)(C)[C@@H](O)CC[C@]4(C)C3=CC[C@]12C)C(C)C | Non-toxic | – | – |
| C=C(CC[C@@H](C)[C@H]1CC=C2C3=C(C(=O)C[C@@]21C)[C@@]1(C)CCC(=O)[C@@H](C)[C@@H]1C[C@@H]3O)C(C)C(=O)O (some centres not stated) | Non-toxic | 40.6 | 31.6 |
| CC(=O)CC[C@@H](C)[C@H]1CC[C@H]2C3=C(C(=O)C[C@]12C)[C@@]1(C)CCC(=O)[C@@H](C)[C@@H]1CC3=O | Non-toxic | 65.9 | 45.5 |
| C=C(CC[C@@H](C)[C@H]1CC[C@H]2C3=C(C(=O)C[C@]12C)[C@@]1(C)CCC(=O)[C@](C)(O)[C@@H]1C[C@@H]3O)[C@@H](C)C(=O)O | Non-toxic | 66.3 | 67.2 |
| C=C(CC[C@@H](C)[C@H]1CC[C@H]2C3=C(C(=O)C[C@]12C)[C@@]1(C)CCC(=O)[C@@H](C)[C@@H]1CC3=O)[C@H](C)C(=O)O [ANTCIN B] | Non-toxic | 57.4 | 44 |
| C=C(CC[C@@H](C)[C@H]1CC[C@H]2C3=C(C(=O)[C@H](O)[C@]12C)[C@@]1(C)CCC(=O)[C@@H](C)[C@@H]1CC3=O)[C@H](C)C(=O)O | Non-toxic | 84.4 | 71.3 |
| C=C(CC[C@@H](C)[C@H]1CC[C@H]2C3=C(C(=O)C[C@]12C)[C@@]1(C)CCC(=O)[C@](C)(O)[C@@H]1C[C@@H]3O)[C@H](C)C(=O)O | Non-toxic | 80.2 | 58.6 |
| C=C(CC[C@@H](C)[C@H]1CC[C@H]2C3=C(C(=O)[C@H](O)[C@]12C)[C@@]1(C)CC[C@@H](O)[C@@H](C)[C@@H]1C[C@@H]3O)C(C)C(=O)O (some centres not stated) [CAMPHORATIN A] | Non-toxic | 92.1 | 93.5 |
| C/C(C=O)=C(\C)CC[C@@H](C)[C@H]1CC[C@H]2C3=C(C(=O)C[C@]12C)[C@@]1(C)CCC(=O)[C@@H](C)[C@@H]1CC3 | Non-toxic | – | – |
| C=C(CC[C@@H](C)[C@H]1CC[C@H]2C3=C(C(=O)C[C@]12C)[C@@]1(C)CCC(=O)[C@](C)(O)[C@@H]1C[C@@H]3O)[C@@H](C)C(=O)OC | Non-toxic | 93.2 | 71.5 |
| C=C(CC[C@@H](C(=O)O)[C@H]1C[C@H](O)[C@@]2(C)C3=CC[C@H]4C(C)(C)C(=O)CC[C@]4(C)C3=CC[C@]12C)C(C)C | Non-toxic | – | – |
| C=C(CC[C@@H](C(=O)O)[C@H]1CC[C@@]2(C)C3=C(CC[C@]12C)[C@@]1(C)CC[C@H](O)C(C)(C)[C@@H]1CC3)C(C)C [EBURICOIC ACID] | Non-toxic | – | – |
| C=C(CC[C@@H](C)[C@H]1CC[C@H]2C3=C(C(=O)C[C@]12C)[C@@]1(C)CC[C@H](O)[C@@H](C)[C@@H]1C[C@@H]3O)[C@@H](C)C(=O)O | Non-toxic | – | – |
| C=C(CC[C@@H](C)[C@H]1CC[C@H]2C3=C(C(=O)[C@H](O)[C@]12C)[C@@]1(C)CC[C@@H](O)[C@@H](C)[C@@H]1CC3=O)[C@H](C)C(=O)O | Non-toxic | 32.8 | 38.6 |
| C=C(CC[C@@H](C)[C@H]1CC[C@H]2C3=C(C(=O)C[C@]12C)[C@@]1(C)CCC(=O)[C@@H](C)[C@@H]1CC3)C(C)C(=O)O (some centres not stated) [ANTCIN A] | Non-toxic | 39.4 | 29.6 |
| C=C(CC[C@@H](C)[C@H]1CC[C@H]2C3=C(C(=O)C[C@]12C)[C@@]1(C)CCC(=O)[C@](C)(O)[C@@H]1C[C@@H]3O)[C@H](C)C(=O)OC | Non-toxic | 73.2 | 76.8 |
| C=C(CC[C@@H](C)[C@H]1CC[C@H]2C3=C(C(=O)C[C@]12C)[C@@]1(C)CC[C@@H](O)[C@](C)(O)[C@@H]1C[C@@H]3O)[C@H](C)C(=O)O | Non-toxic | – | – |
| C=C(CC[C@@H](C(=O)O)[C@H]1C[C@H](O)[C@@]2(C)C3=C(CC[C@]12C)[C@@]1(C)CC[C@H](O)C(C)(C)[C@@H]1CC3)C(C)C [SULFURENIC ACID] | Non-toxic | – | – |
| C=C(CC[C@@H](C)[C@H]1CC[C@H]2C3=C(C(=O)C[C@]12C)[C@@]1(C)CC[C@@H](O)[C@](C)(O)[C@@H]1C[C@@H]3O)[C@@H](C)C(=O)O | Non-toxic | – | – |
| C=C(CC[C@@H](C(=O)O)[C@H]1CC[C@@]2(C)C3=CC[C@H]4C(C)(C)[C@@H](O)CC[C@]4(C)C3=CC[C@]12C)C(C)C [DEHYDROEBURICOIC ACID] | Non-toxic | – | – |
| C=C(CC[C@@H](C)[C@H]1CC[C@H]2C3=C(C(=O)C[C@]12C)[C@@]1(C)CCC(=O)[C@@H](C)[C@@H]1C[C@@H]3O)[C@H](C)C(=O)O | Non-toxic | 76.2 | 74.2 |
| C[C@@H]1[C@H](O)CC[C@]2(C)C3=C(C(=O)C[C@@H]12)[C@@H]1CC[C@H]([C@H](C)CCO)[C@@]1(C)[C@@H](O)C3=O | Non-toxic | – | – |
| C=C(CC[C@@H](C)[C@H]1CC[C@H]2C3=C(C(=O)[C@H](O)[C@]12C)[C@@]1(C)CCC(=O)[C@@H](C)[C@@H]1CC3=O)[C@@H](C)C(=O)O | Non-toxic | – | – |
| C=C(CC[C@@H](C)[C@H]1CC[C@H]2C3=C(C(=O)C[C@]12C)[C@@]1(C)CCC(=O)[C@@H](C)[C@@H]1CC3=O)[C@@H](C)C(=O)O | Non-toxic | 41.4 | 33.4 |
| C=C(CC[C@@H](C)[C@H]1CC[C@H]2C3=C(C(=O)C[C@]12C)[C@@]1(C)CC[C@@H](O)[C@](C)(O)[C@@H]1CC3=O)C(C)C(=O)O (some centres not stated) [CAMPHORATIN C] | Non-toxic | 48.8 | 62.8 |
| C=C(CC[C@@H](C)[C@H]1CC[C@H]2C3=C(C(=O)[C@H](O)[C@]12C)[C@@]1(C)CC[C@@H](O)[C@@H](C)[C@@H]1CC3=O)[C@@H](C)C(=O)O | Non-toxic | 22 | 23.7 |
| C=C(CC[C@@H](C)[C@H]1CC[C@H]2C3=C(C(=O)C[C@]12C)[C@@]1(C)CCC(=O)[C@@H](C)[C@@H]1C[C@@H]3O)[C@@H](C)C(=O)O | Non-toxic | 33.1 | 25.1 |
| C=C(CC[C@@H](C(=O)O)[C@H]1C[C@H](O)[C@@]2(C)C3=CC[C@H]4C(C)(C)[C@@H](O)CC[C@]4(C)C3=CC[C@]12C)C(C)C | Non-toxic | – | – |
| C=C(CC[C@@H](C)[C@H]1CC[C@H]2C3=C(C(=O)C[C@]12C)[C@@]1(C)CC[C@H](O)[C@@H](C)[C@@H]1C[C@@H]3O)[C@H](C)C(=O)O | Non-toxic | – | – |
| C/C(C=O)=C(/C)CC[C@@H](C)[C@H]1CC[C@H]2C3=C(C(=O)C[C@]12C)[C@@]1(C)CCC(=O)[C@@H](C)[C@@H]1CC3 | Non-toxic | – | – |
